Published values pooled from the literature.
Compare with care: the assays were run in different laboratories.
EGFR T790M: Epidermal growth factor receptor (EGFR, Homo sapiens, UniProt P00533, T790M)
EGFR del752-759: Epidermal growth factor receptor (EGFR, Homo sapiens, UniProt P00533, del752-759)
EGFR del747-752/P753S: Epidermal growth factor receptor (EGFR, Homo sapiens, UniProt P00533, del747-752/P753S)
EGFR L861Q: Epidermal growth factor receptor (EGFR, Homo sapiens, UniProt P00533, L861Q)
EGFR: Epidermal growth factor receptor (EGFR, Homo sapiens, UniProt P00533)
EGFR L858R/T790M: Epidermal growth factor receptor (EGFR, Homo sapiens, UniProt P00533, L858R/T790M)
EGFR G719C: Epidermal growth factor receptor (EGFR, Homo sapiens, UniProt P00533, G719C)
EGFR L858R: Epidermal growth factor receptor (EGFR, Homo sapiens, UniProt P00533, L858R)
EGFR G719S: Epidermal growth factor receptor (EGFR, Homo sapiens, UniProt P00533, G719S)

| Compound | target | test | conditions | quantity | value |
| --- | --- | --- | --- | --- | --- |
| Cc1cnn2ncc(-c3ccnc(N(C)C)n3)c2c1 | EGFR T790M | binding | 1 µM | remaining binding | 100% |
| Cn1nc(C(F)(F)F)cc1-c1cnc(N2CCc3cc(S(=O)(=O)Nc4c(F)cc(Cl)cc4F)cc(N4CCCC4=O)c32)nc1 | EGFR del752-759 | cell-free assay, competition with immobilised ligand | 1 µM | remaining binding | 100% |
| Nc1ncnc2occ(-c3ccc(NC(=O)Nc4cc(C(F)(F)F)ccc4F)cc3)c12 | EGFR T790M | cell-free assay | 20 µM | remaining signal | 12% |
| C[C@@]1(Cc2ccc(C#N)cc2)C(=O)N(c2cc(Cl)cc(Cl)c2)c2ncc(C(=O)NC3(c4nc(C5CCC5)no4)CC3)n21 | EGFR del747-752/P753S | cell-free assay, competition with immobilised ligand | 1 µM | remaining binding | 58% |
| O=C(NCCCN1CCOCC1)c1ccc(Nc2ncc(Cl)c(-c3ccc(Cl)s3)n2)cc1 | EGFR del747-752/P753S | binding, competition with immobilised ligand | 1 µM | remaining binding | 98% |
| CC/C(=N\NC(=O)NCc1cccc(O)c1)c1ccc(O)c(C)c1O | EGFR L861Q | enzyme activity, inhibitor | 0.1 µM | inhibition | 0.4% |
| O=C(NCCCN1CCOCC1)c1ccc(Nc2nccc(-c3cc4ccccc4s3)n2)cc1 | EGFR T790M | binding, competition with immobilised ligand | 1 µM | remaining binding | 90% |
| CC(C)[C@@H]1NC(=O)[C@H](CCCNC(=N)N)NC(=O)[C@H](Cc2ccc(O)cc2)NC(=O)[C@H](C(C)C)NC(=O)[C@H](C(C)C)NC(=O)[C@H](CCCNC(=N)N)NC(=O)[C@H](CC(=O)O)NC(=O)[C@H](CC(=O)O)NC(=O)[C@H](C)NC(=O)[C@H](Cc2ccc(O)cc2)NC(=O)[C@H](Cc2ccc(O)cc2)NC(=O)[C@H](Cc2ccccc2)NC(=O)[C@@H](Cc2ccc(O)cc2)NC(=O)CSC[C@@H](C(=O)NCC(N)=O)NC(=O)[C@H](C)NC1=O | EGFR | binding, SPR | – | kon | 166000 M⁻¹ s⁻¹ |
| CC(C)(C)c1nc(-c2cccc(NS(=O)(=O)c3c(F)cccc3F)c2F)c(-c2ccnc(N)n2)s1 | EGFR | enzyme activity, inhibitor, radiometric | 1 µM | remaining activity | 119% |
| c1cncc(-c2cccc(Nc3nccc(NC4CCCCC4)n3)c2)c1 | EGFR | binding, competition with immobilised ligand | 10 µM | remaining binding | 56% |
| COc1cc2ncnc(Nc3ccc(Oc4ccccc4)cc3C)c2cc1OC | EGFR L858R/T790M | enzyme activity, inhibitor | 1 µM | inhibition | 26% |
| Cc1ccc(C(=O)Nc2ccc(CN3CCN(C)CC3)c(C(F)(F)F)c2)cc1C#Cc1cnc2cccnn12 | EGFR G719C | cell-free assay | 23.5 nM | remaining signal | 88% |
| COc1cc2ncnc(Nc3ccc(Oc4ccccc4)c(C)c3C)c2cc1OC | EGFR | enzyme activity, inhibitor | 1 µM | inhibition | 91% |
| CN(C)C1CCN(CC#Cc2nn(C3CCCC3)c3nc(NCc4ccccc4)ncc23)C1 (stereo not drawn) | EGFR | enzyme activity, inhibitor, FRET | 0.1 µM | inhibition | 14% |
| CC(C)[C@@H]1NC(=O)CCNC(=O)CCNC(=O)[C@H](Cc2ccc(O)cc2)NC(=O)[C@H](Cc2ccc(O)cc2)NC(=O)[C@H](Cc2ccccc2)NC(=O)[C@@H](Cc2ccc(O)cc2)NC(=O)CSC[C@@H](C(=O)NCC(N)=O)NC(=O)CCNC(=O)[C@H](CCCNC(=N)N)NC(=O)[C@H](CCCNC(=N)N)NC(=O)[C@H](Cc2ccc(O)cc2)NC(=O)[C@H](C(C)C)NC(=O)[C@H](C(C)C)NC(=O)[C@H](CC(N)=O)NC1=O | EGFR | binding, SPR | – | kon | 217000 M⁻¹ s⁻¹ |
| O=c1nc(-c2ccccn2)sc2ccccc12 | EGFR G719C | cell-free assay, competition with immobilised ligand | 1 µM | remaining binding | 77% |
| c1cnn2ncc(-c3ccnc(N4CCC45COC5)n3)c2c1 | EGFR del752-759 | binding | 1 µM | remaining binding | 67% |
| Cc1ccc(C(=O)NCc2ccsc2)cc1C#Cc1cn(C(C)C)c2ncnc(N)c12 | EGFR L858R | enzyme activity, inhibitor | 1 µM | activity vs control | 56% |
| O=C(c1ccc(Nc2ncc(Cl)c(-c3cc4ccccc4s3)n2)cc1)N1CCC(N2CCCC2)CC1 | EGFR L861Q | binding, competition with immobilised ligand | 1 µM | remaining binding | 92% |
| CC(C)(O)[C@H]1CC[C@H](Nc2ccc3ncc(-c4cccc(C(F)(F)F)c4)n3n2)CC1 | EGFR | enzyme activity, inhibitor | 1 µM | remaining activity | 80% |
| COc1ccc2c(c1)O[C@H](c1ccc(OC)c(OC)c1)C[C@@H]2NC(=O)C1(c2ccc3c(c2)OC(F)(F)O3)CC1 | EGFR G719S | cell-free assay, competition with immobilised ligand | 1 µM | remaining binding | 99% |
| C=CC(=O)Nc1cccc(Oc2nc(Nc3ccc(N4CCN(C)CC4)cc3)nc3ccsc23)c1 | EGFR L858R/T790M | enzyme activity, inhibitor, ELISA | 0.1 µM | inhibition | 98.4% |
| O=C(c1ccc(Nc2ncc(Cl)c(-c3ccc(Cl)s3)n2)cc1)N1CCC(N2CCCC2)CC1 | EGFR G719S | binding, competition with immobilised ligand | 1 µM | remaining binding | 96% |
| Oc1cccc(-c2nc(N3CCOCC3)c3oc4ncccc4c3n2)c1 | EGFR | cell-free assay | 0.5 µM | remaining signal | 83.8% |

| Compound | target | test | conditions | quantity | value |
| --- | --- | --- | --- | --- | --- |
| Cc1cc(C)c(-n2ccn3nc(-c4cccnc4)cc23)cc1NC(=O)c1cc(C#N)cc(S(F)(F)(F)(F)F)c1 | EGFR L861Q | cell-free assay, competition with immobilised ligand | 0.1 µM | remaining binding | 91.1% |
| C=C(Cl)C(=O)Nc1cc(Nc2nc(Nc3cnn(C)c3)c3sccc3n2)c(OC)cc1N1CCN(C)CC1 | EGFR L858R/T790M | enzyme activity, inhibitor, ELISA | 0.1 µM | inhibition | 54.1% |
| c1nc2c(Nc3ccc4c(c3)OCCO4)nc(Nc3ccc4c(c3)OCCO4)nc2[nH]1 | EGFR | enzyme activity, inhibitor | 10 µM | activity vs control | 3.5% |
| N#CCCc1ccc2c(c1)-c1[nH]c3ccc([N+](=O)[O-])cc3c1CC(=O)N2 | EGFR | cell-free assay | 0.5 µM | remaining signal | 94.4% |
| N[C@@H]1CCN(c2nccc(-c3cnn4ncccc34)n2)C1 | EGFR L861Q | binding | 1 µM | remaining binding | 92% |
| COc1cc2ncnc(Nc3cccc(Cl)c3)c2cc1OC | EGFR | cell-free assay | 0.5 µM | remaining signal | 0.718% |
| Cc1cnc(NC2CCOCC2)nc1-n1cnc(C(=O)NC(CN)c2cc(F)cc(Cl)c2)c1 (stereo not drawn) | EGFR L858R | enzyme activity, inhibitor, radiometric | 1 µM | remaining activity | 112% |
| O=C(Nc1c[nH]nc1C(=O)NC1CCNCC1)c1cc(F)cc(F)c1 | EGFR G719C | binding, competition with immobilised ligand | 1 µM | remaining binding | 100% |
| Cc1ccc(NC(=O)c2ccc(C)c(C(F)(F)F)c2)cc1C#Cc1nn(C2CCC(O)CC2)c2ncnc(N)c12 (stereo not drawn) | EGFR | cell-free assay | 10 µM | remaining signal | 11% |
| CN(C)c1nccc(-c2cnc3ncccn23)n1 | EGFR G719S | binding | 1 µM | remaining binding | 84% |
| COc1cc(-c2cc(-c3ccc(N4CCNCC4)cc3)cnc2N)cc(OC)c1OC | EGFR L858R | enzyme activity, inhibitor | 0.1 µM | inhibition | 26% |
| CCC(=O)Nc1cc(Nc2nc(N3CCc4sccc4C3)c3cccnc3n2)c(OC)cc1N1CCSCC1 | EGFR L858R/T790M | enzyme activity, inhibitor, ELISA | 0.1 µM | inhibition | 28.8% |
| CCC(=O)N[C@@H]1CC[C@H](C(=O)N(C)c2ccc(-c3nc4ccccc4o3)cc2)C1 | EGFR G719S | cell-free assay, competition with immobilised ligand | 1 µM | remaining binding | 96% |
| O=C(Nc1cccc(Nc2cc(Nc3cccc(C(F)(F)F)c3)ncn2)c1)C1CC1 | EGFR | cell-free assay | 0.5 µM | remaining signal | 5.82% |
| CC1CCCN1c1nccc(-c2cnn3ncccc23)n1 (stereo not drawn) | EGFR T790M | binding | 1 µM | remaining binding | 100% |
| Cc1cc(NC(=O)c2cccc3cc(-c4cccc5[nH]nc(N)c45)ccc23)ccc1F | EGFR L861Q | enzyme activity, inhibitor | 0.1 µM | activity vs control | 95% |
| C=CC(=O)Nc1cc(Nc2nc(N3CCc4sccc4C3)c3cccnc3n2)c(OC)cc1N1CCN(CCO)CC1 | EGFR L858R/T790M | enzyme activity, inhibitor, ELISA | 0.1 µM | inhibition | 2% |
| F[C@@H]1CCN(c2nccc(-c3cnn4ncccc34)n2)C1 | Epidermal growth factor receptor (EGFR, Homo sapiens, UniProt P00533, del746-750) | binding | 1 µM | remaining binding | 66% |
| COc1cc(-c2cn(C3CCc4ccccc4N(CC(F)(F)F)C3=O)nn2)ccc1-n1ccc(C)n1 (stereo not drawn) | EGFR T790M | cell-free assay, competition with immobilised ligand | 1 µM | remaining binding | 59% |
| O=C(Nc1cnn(-c2csc(C(=O)NC3COC3)c2)c1)Nc1ccccc1Cl | EGFR | enzyme activity, inhibitor | 5 µM | remaining activity | 99.7% |
| CN(c1nccc(-c2cnn3ncccc23)n1)C1CC1 | EGFR del752-759 | binding | 1 µM | remaining binding | 100% |
| COc1cnc(Nc2cccc(S(N)(=O)=O)c2)nc1N1CCN(c2ccccc2)CC1 | EGFR G719S | binding, competition with immobilised ligand | 1 µM | remaining binding | 100% |
| Cn1nc(C(=O)NCc2ccc(C(=O)O)cc2)cc1-c1ccc2[nH]ccc2c1 | EGFR | cell-free assay, competition with immobilised ligand | 0.1 µM | remaining binding | 100% |
| C[C@H]1CCN(c2nccc(-c3cnn4ncccc34)n2)C1 | EGFR G719C | binding | 1 µM | remaining binding | 85% |
